Data as given in ChEMBL document CHEMBL4390653, “Potential anti-herpes and cytotoxic action of novel semisynthetic digitoxigenin-derivatives” (Eur J Med Chem, 2019).

Assays:
A549 = test: Cytotoxicity against human A549 cells assessed as inhibition of cell viability after 48 hrs by SRB assay; type: functional, cell-based; conditions: A549, 48 h
HCT-8 = test: Cytotoxicity against human HCT8 cells assessed as inhibition of cell viability after 48 hrs by SRB assay; type: functional, cell-based; conditions: HCT-8, 48 h
Outline: (§1)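 Cells seeded at 2.5 × 10^4 per well and exposed to a concentration range for 48 h, then SRB total-protein stain. PC3 grown in phenol-red-free DMEM with 1% glutamine; LNCaP in phenol-red-free RPMI 1640 with glutamine and non-essential amino acids. HCT-8 and H460 in RPMI 1640. MRC-5 (plus glutamine and non-essential amino acids) and primary gingival fibroblasts in DMEM. All media had 10% FBS, 37 °C, 5% CO2. Paclitaxel was the reference. IC50 versus untreated controls by nonlinear regression, three independent experiments.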

[1] = Inhibition of porcine cortex Na+/K+-ATPase alpha1/2/3 subunit using ATP as substrate preincubated for 30 mins followed by substrate addition and measured after 30 mins by malachite green reagent-based assay; set-up: species or system Sus scrofa
Human alphaherpesvirus 1 [2] = test: (§2) Antiviral activity against acyclovir-resistant Herpes simplex virus 1 29-R infected in African green monkey Vero cells assessed as inhibition of viral replication after 48 hrs by naphthol blue-black staining-based plaque reduction assay; type: functional, organism-based
Outline: (§3)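 Vero cells in MEM with 10% FBS, 37 °C, 5% CO2. Confluent monolayers (2.5 × 10^5 cells/well) infected with about 100 PFU for 1 h at 37 °C. Non-cytotoxic concentrations were added after infection. Cells were then PBS-washed and overlaid with MEM plus 1.5% carboxymethylcellulose, with or without compound, for 48 h. Fixed, naphthol blue-black stained, plaques counted under a stereomicroscope. IC50 versus untreated controls by nonlinear regression; mean of three independent experiments.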

Human alphaherpesvirus 2 = test: (§4) Antiviral activity against Herpes simplex virus 2-333 infected in African green monkey Vero cells assessed as inhibition of viral replication after 48 hrs by naphthol blue-black staining-based plaque reduction assay; type: functional, organism-based; conditions: Human alphaherpesvirus 2, 333, Vero; outline: as §3
[3] = Cytotoxicity against African green monkey Vero cells assessed as reduction in cell viability after 48 hrs by SRB assay; type: cell-based; conditions: chlorocebus sabaeus
Outline: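 Vero cells in MEM with 10% FBS, seeded at 2.5 × 10^4 cells/well. Exposed to a range of concentrations for 48 h at 37 °C, 5% CO2, then sulforhodamine B total-protein staining. CC50 is the concentration reducing viability by 50% versus untreated controls, from nonlinear regression; mean ± SD of three independent experiments.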

Human alphaherpesvirus 1 [4] = test: (§5) Antiviral activity against acyclovir-sensitive Herpes simplex virus 1 KOS infected in African green monkey Vero cells assessed as inhibition of viral replication after 48 hrs by naphthol blue-black staining-based plaque reduction assay; type: functional, organism-based; conditions: Human alphaherpesvirus 1, strain KOS; outline: as §3
[5] = Cytotoxicity against human HGF cells assessed as inhibition of cell viability after 48 hrs by SRB assay; type: cell-based; outline: as §1
NCI-H460 = test: Cytotoxicity against human H460 cells assessed as inhibition of cell viability after 48 hrs by SRB assay; type: functional, cell-based; conditions: NCI-H460, 48 h; outline: as §1
PC-3 = test: Cytotoxicity against human PC3 cells assessed as inhibition of cell viability after 48 hrs by SRB assay; type: functional, cell-based; conditions: PC-3, 48 h; outline: as §1
[6] = as §5, with “Selectivity index, ratio of Cytotoxicity against African green monkey Vero cells assessed as reduction in cell viability after 48 hrs by SRB assay to Antiviral” for “Antiviral”; type: toxicity; conditions: Vero cells infected with HSV-1 KOS, read-out: Ratio CC50/IC50
Outline: (§6)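 Selectivity index = CC50 in Vero cells (SRB, 48 h) divided by plaque-reduction IC50 for the same virus strain.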

[7] = as §4, with “Selectivity index, ratio of Cytotoxicity against African green monkey Vero cells assessed as reduction in cell viability after 48 hrs by SRB assay to Antiviral” for “Antiviral”; type: toxicity; conditions: Vero cells infected with HSV-2 333, read-out: Ratio CC50/IC50; outline: as §6
MRC5 = test: Cytotoxicity against human MRC5 cells assessed as inhibition of cell viability after 48 hrs by SRB assay; type: cell-based; conditions: MRC5, 48 h; outline: as §1
LNCaP = test: Cytotoxicity against human LNCAP cells assessed as inhibition of cell viability after 48 hrs by SRB assay; type: functional, cell-based; outline: as §1
[8] = as §2, with “Selectivity index, ratio of Cytotoxicity against African green monkey Vero cells assessed as reduction in cell viability after 48 hrs by SRB assay to Antiviral” for “Antiviral”; type: toxicity; conditions: Vero cells infected with HSV-1 29-R, read-out: Ratio CC50/IC50; outline: as §6
[9] = Human alphaherpesvirus 1, 29-R, Vero, 48 h, read-out: IC50

Row | SMILES | IC50 (A549) [µM] | IC50 (HCT-8) [µM] | IC50 [1] [µM] | IC50 (Human alphaherpesvirus 1 [2]; [9]) [µM] | IC50 (Human alphaherpesvirus 2) [µM] | CC50 at 48 h [3] [µM] | IC50 (Human alphaherpesvirus 1 [4]) [µM] | IC50 [5] [µM] | IC50 (NCI-H460) [µM] | IC50 (PC-3) [µM] | selectivity ratio at 48 h [6] | selectivity ratio at 48 h [7] | IC50 (MRC5) [µM] | IC50 (LNCaP) [µM] | selectivity ratio at 48 h [8] | IC50 (Human alphaherpesvirus 1 [2]; vero)
1 | C[C@]12CC[C@H](n3cc(CO[C@H]4O[C@H](CO)[C@@H](O)[C@H](O)[C@@H]4O)nn3)C[C@H]1CC[C@@H]1[C@@H]2CC[C@]2(C)[C@@H](C3=CC(=O)OC3)CC[C@]12O | 0.58 | 1.02 | 5.47 | 0.37 | 0.41 | > 300 | 0.55 | 1.41 | 0.24 | 0.58 | > 546 | > 732 | 0.36 | 1.66 | > 811 | –
2 | C[C@]12CC[C@H](NC(=O)CNc3ccc(Cl)cc3)C[C@H]1CC[C@@H]1[C@@H]2CC[C@]2(C)[C@@H](C3=CC(=O)OC3)CC[C@]12O | 1.38 | 1.68 | 10.8 | 1.8 | 1.4 | 314 | 1.51 | – | 1.14 | 1.18 | 208 | 224 | – | 1.28 | 174 | –
3 | C[C@]12CC[C@H](NC(=O)CBr)C[C@H]1CC[C@@H]1[C@@H]2CC[C@]2(C)[C@@H](C3=CC(=O)OC3)CC[C@]12O | 1.4 | 1.74 | – | – | – | 36.1 | – | – | – | 1.7 | – | – | – | 3.42 | – | –
4 | C[C@]12CC[C@H](NC(=O)CN3CCC(c4ccccc4)CC3)C[C@H]1CC[C@@H]1[C@@H]2CC[C@]2(C)[C@@H](C3=CC(=O)OC3)CC[C@]12O | 1.43 | 0.3 | 6.59 | 0.2 | 0.49 | 112 | 0.44 | – | 0.32 | 0.7 | 254 | 228 | – | 1.72 | 560 | –
5 | CC(=O)OC[C@H]1O[C@H](O[C@H]2[C@H](OC(C)=O)[C@@H](OC(C)=O)[C@H](OCc3cn([C@H]4CC[C@@]5(C)[C@H](CC[C@@H]6[C@@H]5CC[C@]5(C)[C@@H](C7=CC(=O)OC7)CC[C@]65O)C4)nn3)O[C@@H]2COC(C)=O)[C@H](OC(C)=O)[C@@H](OC(C)=O)[C@@H]1OC(C)=O | 12 | 9.51 | – | 33.4 | 9.75 | 181 | 26.3 | – | – | 29.5 | 6.86 | 18.5 | – | 23.8 | 5.42 | –
6 | C[C@]12CC[C@H](O)C[C@H]1CC[C@@H]1[C@@H]2CC[C@]2(C)[C@@H](C3=CC(=O)OC3)CC[C@]12O [DIGITOXIGENIN] | 1.68 | 2.48 | – | 1.02 | 3.23 | 27.5 | 1.09 | 1.47 | 0.92 | 2.41 | 25.3 | 8.53 | 1.16 | 3.7 | 27 | –
7 | CC(=O)OC[C@H]1O[C@H](OCc2cn([C@H]3CC[C@@]4(C)[C@H](CC[C@@H]5[C@@H]4CC[C@]4(C)[C@@H](C6=CC(=O)OC6)CC[C@]54O)C3)nn2)[C@@H](OC(C)=O)[C@@H](OC(C)=O)[C@@H]1OC(C)=O | 1.57 | 1.9 | 4.46 | 6.01 | 4.55 | 393 | 10.1 | – | 1.59 | 2.92 | 39 | 86.4 | – | 3.13 | 65.4 | –
8 | CC(=O)OC[C@H]1O[C@@H](OCc2cn([C@H]3CC[C@@]4(C)[C@H](CC[C@@H]5[C@@H]4CC[C@]4(C)[C@@H](C6=CC(=O)OC6)CC[C@]54O)C3)nn2)[C@H](OC(C)=O)[C@@H](OC(C)=O)[C@H]1OC(C)=O | 3.94 | 5.91 | – | – | – | 216 | – | – | – | 6.23 | – | – | – | 11.3 | – | –
9 | Nc1nc2c(ncn2COCCO)c(=O)[nH]1 [ACYCLOVIR] | – | – | – | – | 3.23 | > 2000 | 1.38 | – | – | – | > 1450 | > 619 | – | – | – | Not Active
10 | CC(=O)O[C@H]1C(=O)[C@@]2(C)[C@H]([C@H](OC(=O)c3ccccc3)[C@]3(O)C[C@H](OC(=O)[C@H](O)[C@@H](NC(=O)c4ccccc4)c4ccccc4)C(C)=C1C3(C)C)[C@]1(OC(C)=O)CO[C@@H]1C[C@@H]2O [PACLITAXEL] | 0.11 | 0.17 | – | – | – | – | – | > 200 | 0.08 | 0.67 | – | – | > 200 | 21 | – | –
11 | C[C@]12CC[C@H](NC(=O)CCl)C[C@H]1CC[C@@H]1[C@@H]2CC[C@]2(C)[C@@H](C3=CC(=O)OC3)CC[C@]12O | 1.17 | 1.45 | – | 0.34 | 1.37 | 84 | 0.69 | – | – | 1.92 | 122 | 61.3 | – | 1.96 | 247 | –
12 | C[C@]12CC[C@H](n3cc(CO[C@@H]4O[C@H](CO)[C@@H](O)[C@H](O)[C@H]4O)nn3)C[C@H]1CC[C@@H]1[C@@H]2CC[C@]2(C)[C@@H](C3=CC(=O)OC3)CC[C@]12O | 2.03 | 3.7 | – | 2.71 | 2.14 | > 300 | 2.79 | – | – | 2.35 | > 108 | > 140 | – | 4.69 | > 111 | –
13 | CC(=O)OC[C@H]1O[C@@H](OCc2cn([C@H]3CC[C@@]4(C)[C@H](CC[C@@H]5[C@@H]4CC[C@]4(C)[C@@H](C6=CC(=O)OC6)CC[C@]54O)C3)nn2)[C@H](OC(C)=O)[C@@H](OC(C)=O)[C@@H]1OC(C)=O | 3.74 | 3.57 | – | 2.11 | 3.8 | 286 | 6.27 | – | – | 7.05 | 45.5 | 75.1 | – | 7.32 | 135 | –
14 | C[C@]12CC[C@H](n3cc(CO[C@@H]4O[C@H](CO)[C@H](O)[C@H](O)[C@H]4O)nn3)C[C@H]1CC[C@@H]1[C@@H]2CC[C@]2(C)[C@@H](C3=CC(=O)OC3)CC[C@]12O | 2.19 | 2.58 | – | 0.92 | 1.24 | 290 | 0.98 | – | – | 2.75 | 296 | 234 | – | 7.49 | 315 | –
15 | C[C@]12CC[C@H](n3cc(CO[C@@H]4O[C@H](CO)[C@@H](O[C@H]5O[C@H](CO)[C@@H](O)[C@H](O)[C@H]5O)[C@H](O)[C@H]4O)nn3)C[C@H]1CC[C@@H]1[C@@H]2CC[C@]2(C)[C@@H](C3=CC(=O)OC3)CC[C@]12O | 2.86 | 5.43 | – | 3.24 | 4.18 | 147 | 4.29 | – | – | 2.74 | 34.3 | 35.2 | – | 5.24 | 45.4 | –
